Data published in ChEMBL document CHEMBL1138530 (Antimicrob Agents Chemother, 2007).
In brackets after ≈: the same amount, converted by molar mass.

Legend:
[1] = test system: Human immunodeficiency virus 1; experiment: Antiviral activity against HIV1 infected in human assessed as inhibition of viral replication at 250 mg, po; assay type: functional, organism-based
Summary of the method: (§1)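 Randomized, double-blind, placebo-controlled trial; HIV-infected adults (CD4 >200 cells/mm3, plasma viral load 5,000–250,000 copies/ml, no antiretrovirals ≥4 weeks), six per cohort, single oral dose. Plasma HIV RNA sampled predose through day 24. Viral-dynamic model (uninfected/infected CD4, virus; Hill-type inhibition of new infection by plasma concentration) fit by maximum likelihood then Bayesian estimation, pharmacokinetic parameters held fixed.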

[2] = test system: Human immunodeficiency virus 1; experiment: Antiviral activity against HIV1 assessed as inhibition of release of CA/p24 from CA-SP1/p25 at 37.8 nM by MAGI assay; assay type: functional; conditions: Human immunodeficiency virus 1, MAGI
[3] = test system: Human immunodeficiency virus 1; experiment: Antiviral activity against HIV1 infected in human assessed as growth/production of uninfected CD4 cells at 250 mg, po; assay type: functional; summary of the method: as §1
[4] = test system: Homo sapiens; experiment: Tlag in HIV1 infected human at 250 mg, po; assay type: ADME, organism-based; conditions: in vivo
Summary of the method: (§2)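 Single oral dose to HIV-infected adults, six per cohort; plasma sampled 0–48 h and days 3–24. Heparinized plasma, internal-standard spiked, acetonitrile-precipitated, assayed by reverse-phase LC-MS/MS (MRM 583.3→455.2); ranges 20.0–16,000 ng/ml (75 mg) or 100–60,000 ng/ml (150, 250 mg). Oral two-compartment linear model with absorption lag fit by maximum likelihood then Bayesian estimation.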

[5] = test system: Human immunodeficiency virus 1; experiment: Antiviral activity against HIV1 infected in human assessed as death rate constant of uninfected CD4 cells at 250 mg, po; assay type: functional
Summary of the method: (§3)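 Randomized, double-blind, placebo-controlled trial in HIV-infected adults (CD4 >200 cells/mm3, plasma viral load 5,000–250,000 copies/ml, off antiretrovirals ≥4 weeks), six per cohort, single oral dose. Plasma drug levels measured by LC-MS/MS; HIV RNA sampled to day 24. Parameters from a viral-dynamic model (Hill-type inhibition of new CD4 infection) fit per subject by maximum likelihood then Bayesian estimation; reported as mean (%CV).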

[6] = test system: Human immunodeficiency virus 1; experiment: Antiviral activity against HIV1 infected in human assessed as death rate constant of uninfected CD4 cells at 150 mg, po; assay type: functional; summary of the method: as §3
[7] = test system: Human immunodeficiency virus 1; experiment: Antiviral activity against HIV1 infected in human assessed as maximum rate of viral replication measured as logarithmic viral copies at 150 mg, po; assay type: functional; summary of the method: as §1
[8] = test system: Human immunodeficiency virus 1; experiment: Antiviral activity against HIV1 infected in human assessed as growth/production of uninfected CD4 cells at 150 mg, po; assay type: functional; summary of the method: as §1
[9] = Apparent oral clearance in HIV1 infected human at 75 mg, po; assay type: ADME, organism-based; conditions: in vivo; summary of the method: as §2
[10] = test system: Human immunodeficiency virus 1; experiment: Antiviral activity against HIV1 infected in human assessed as maximum rate of viral replication measured as logarithmic viral copies at 250 mg, po; assay type: functional; summary of the method: as §1
[11] = test system: Homo sapiens; experiment: Tlag in HIV1 infected human at 150 mg, po; assay type: ADME, organism-based; conditions: in vivo; summary of the method: as §2
[12] = test system: Homo sapiens; experiment: Distributional clearance in HIV1 infected human at 150 mg, po; assay type: ADME, organism-based; conditions: in vivo; summary of the method: as §2
[13] = test system: Human immunodeficiency virus 1; experiment: Antiviral activity against HIV1 infected in human assessed as inhibition of viral replication at 75 mg, po; assay type: functional, organism-based; summary of the method: as §1
[14] = test system: Human immunodeficiency virus 1; experiment: Antiviral activity against HIV1 infected in human assessed as death rate constant of infected CD4 cells at 150 mg, po; assay type: functional; summary of the method: as §3
[15] = test system: Homo sapiens; experiment: Effect of CD4 cell count in HIV1 infected human at 150 mg, po after 10 days; assay type: functional
Summary of the method: (§4)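 CD4 cell count change from baseline 10 days after a single oral dose in HIV-infected adults (baseline CD4 >200 cells/mm3), six per cohort, placebo-controlled double-blind design; tested by dose and over time.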

[16] = test system: Human immunodeficiency virus 1; experiment: Antiviral activity against HIV1 infected in human assessed as logarithmic reduction in HIV RNA copies at 150 mg, po relative to baseline; assay type: functional
Summary of the method: (§5)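 Randomized, double-blind, placebo-controlled single oral dose in HIV-infected adults (CD4 >200 cells/mm3, viral load 5,000–250,000 copies/ml, off therapy ≥4 weeks), six per cohort. Plasma HIV RNA at screening, predose, 6–48 h and days 3–24; maximum observed log10 drop from baseline per patient, averaged by dose, compared by ANOVA.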

[17] = Half life in HIV1 infected human at 75 mg, po; assay type: ADME, organism-based; conditions: in vivo; summary of the method: as §2
[18] = test system: Human immunodeficiency virus 1; experiment: Antiviral activity against HIV1 infected in human assessed as clearance rate of virions at 250 mg, po; assay type: functional; summary of the method: as §1
[19] = test system: Homo sapiens; experiment: Effect of CD4 cell count in HIV1 infected human at 75 mg, po after 10 days; assay type: functional; summary of the method: as §4
[20] = test system: Human immunodeficiency virus 1; experiment: Antiviral activity against HIV1 infected in human assessed as clearance rate of virions at 75 mg, po; assay type: functional; summary of the method: as §1
[21] = test system: Human immunodeficiency virus 1; experiment: Antiviral activity against HIV1 infected in human assessed as number of new virions produced by infected CD4 cells at 250 mg, po; assay type: functional; summary of the method: as §1
[22] = test system: Homo sapiens; experiment: Tlag in HIV1 infected human at 75 mg, po; assay type: ADME, organism-based; conditions: in vivo; summary of the method: as §2
[23] = test system: Homo sapiens; experiment: Distributional clearance in HIV1 infected human at 75 mg, po; assay type: ADME, organism-based; conditions: in vivo; summary of the method: as §2
[24] = test system: Homo sapiens; experiment: Toxicity in HIV1 infected human assessed as mortality at 75 to 250 mg, po; assay type: organism-based; conditions: in vivo
Summary of the method: (§6)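 Safety monitoring of HIV-infected adults given a single oral dose or placebo (randomized, double-blind, six per cohort), followed to day 24 for adverse events, serious adverse events and deaths.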

[25] = Half life in po dosed human; assay type: ADME, organism-based; conditions: in vivo
[26] = test system: Human immunodeficiency virus 1; experiment: Antiviral activity against HIV1 infected in human assessed as death rate constant of infected CD4 cells at 75 mg, po; assay type: functional; summary of the method: as §3
[27] = test system: Human immunodeficiency virus 1; experiment: Antiviral activity against HIV1 infected in human assessed as logarithmic reduction in HIV RNA copies at 250 mg, po relative to baseline; assay type: functional; summary of the method: as §5
[28] = test system: Human immunodeficiency virus 1; experiment: Antiviral activity against HIV1 infected in human assessed as number of new virions produced by infected CD4 cell at 150 mg, po; assay type: functional; summary of the method: as §1
[29] = test system: Human immunodeficiency virus 1; experiment: Antiviral activity against HIV1 infected in human assessed as rate at which virus infects CD4 cells at 250 mg, po; assay type: functional; summary of the method: as §1
[30] = Apparent oral clearance in HIV1 infected human at 250 mg, po; assay type: ADME, organism-based; conditions: in vivo; summary of the method: as §2
[31] = test system: Human immunodeficiency virus 1; experiment: Antiviral activity against HIV1 infected in human assessed as clearance rate of virions at 150 mg, po; assay type: functional; summary of the method: as §1
[32] = test system: Plasma; experiment: Stability in human plasma; assay type: ADME, cell-free
[33] = test system: Human immunodeficiency virus 1; experiment: Antiviral activity against HIV1 infected in human assessed as maximum rate of viral replication measured as logarithmic viral copies at 75 mg, po; assay type: functional; summary of the method: as §1
[34] = test system: Human immunodeficiency virus 1; experiment: Antiviral activity against HIV1 infected in human assessed as rate at which virus infects CD4 cells at 150 mg, po; assay type: functional; summary of the method: as §1
[35] = test system: Human immunodeficiency virus 1; experiment: Antiviral activity against HIV1 infected in human assessed as rate at which virus infects CD4 cells at 75 mg, po; assay type: functional; summary of the method: as §1
[36] = test system: Human immunodeficiency virus 1; experiment: Antiviral activity against HIV1 infected in human assessed as logarithmic reduction in HIV RNA copies at 75 mg, po relative to baseline; assay type: functional; summary of the method: as §5
[37] = test system: Homo sapiens; experiment: Distributional clearance in HIV1 infected human at 250 mg, po; assay type: ADME, organism-based; conditions: in vivo; summary of the method: as §2
[38] = test system: Homo sapiens; experiment: Toxicity in HIV1 infected human assessed as incidence of adverse effect at 75 to 250 mg, po; assay type: organism-based; conditions: in vivo; summary of the method: as §6
[39] = test system: Human immunodeficiency virus 1; experiment: Antiviral activity against HIV1 infected in human assessed as number of new virions produced by infected CD4 cell at 75 mg, po; assay type: functional; summary of the method: as §1
[40] = test system: Human immunodeficiency virus 1; experiment: Antiviral activity against HIV1 infected in human assessed as growth/production of uninfected CD4 cells at 75 mg, po; assay type: functional; summary of the method: as §1
[41] = test system: Human immunodeficiency virus 1; experiment: Antiviral activity against HIV1 infected in human assessed as death rate constant of infected CD4 cells at 250 mg, po; assay type: functional; summary of the method: as §3
[42] = test system: Homo sapiens; experiment: Effect of CD4 cell count in HIV1 infected human at 250 mg, po after 10 days; assay type: functional; summary of the method: as §4
[43] = Apparent oral clearance in HIV1 infected human at 150 mg, po; assay type: ADME, organism-based; conditions: in vivo; summary of the method: as §2
[44] = Half life in HIV1 infected human at 250 mg, po; assay type: ADME, organism-based; conditions: in vivo; summary of the method: as §2
[45] = test system: Human immunodeficiency virus 1; experiment: Antiviral activity against HIV1 infected in human assessed as death rate constant of uninfected CD4 cells at 75 mg, po; assay type: functional; summary of the method: as §3
[46] = Half life in HIV1 infected human at 150 mg, po; assay type: ADME, organism-based; conditions: in vivo; summary of the method: as §2
[47] = test system: Human immunodeficiency virus 1; experiment: Antiviral activity against HIV1 infected in human assessed as inhibition of viral replication at 150 mg, po; assay type: functional, organism-based; summary of the method: as §1

C=C(C)[C@@H]1CC[C@]2(C(=O)O)CC[C@]3(C)[C@H](CC[C@@H]4[C@@]5(C)CC[C@H](OC(=O)CC(C)(C)C(=O)O)C(C)(C)[C@@H]5CC[C@]43C)[C@@H]12 [BEVIRIMAT]
EC50 [1]: 0.55 ng/mL (≈ 0.94 nM) | inhibition at 0.0378 µM [2]: 90% | Activity [3]: 1856.6 mL/h | Tlag [4]: 0.15 h | Activity [5]: 0.0016 h⁻¹ | Activity [6]: 0.0012 h⁻¹ | Activity [7]: 4.59 mL⁻¹ | Activity [8]: 1340 mL/h | CL/F [9]: 2.83 mL/min | Activity [10]: 4.46 mL⁻¹ | Tlag [11]: 0.2 h | CLd [12]: 0.48 L/h | EC50 [13]: 1.19 ng/mL (≈ 2.03 nM) | Activity [14]: 0.017 h⁻¹ | Activity [15]: 121 | Activity [16]: -0.47 mL⁻¹ | half-life [17]: 63.9 h | Activity [18]: 0.024 h⁻¹ | Activity [19]: -15 | Activity [20]: 0.008 h⁻¹ | Activity [21]: 80.2 | Tlag [22]: 0.18 h | CLd [23]: 0.48 L/h | Activity [24]: Non-toxic | half-life [25]: 55 h | Activity [26]: 0.013 h⁻¹ | Activity [27]: -0.46 mL⁻¹ | Activity [28]: 126 | Activity [29]: 0.0349 h⁻¹ | CL/F [30]: 2.83 mL/min | Activity [31]: 0.071 h⁻¹ | Stability [32]: 95 days | Activity [33]: 5.13 mL⁻¹ | Activity [34]: 0.028 h⁻¹ | Activity [35]: 0.14 h⁻¹ | Activity [36]: -0.14 mL⁻¹ | CLd [37]: 0.45 L/h | Activity [38]: Non-toxic | Activity [39]: 137.8 | Activity [40]: 320.7 mL/h | Activity [41]: 0.007 h⁻¹ | Activity [42]: 104 | CL/F [43]: 2.67 mL/min | half-life [44]: 62.1 h | Activity [45]: 0.0031 h⁻¹ | half-life [46]: 55.1 h | EC50 [47]: 0.35 ng/mL (≈ 0.598 nM)
